Results gathered from unrelated publications.
Each line is one published result; the experiments were not run side by side. pKi: −log10 of the molar value.
Target: Histamine H1 receptor (HRH1, Homo sapiens, UniProt P35367)
Method: radioligand

Structure (SMILES)	effect on	notes	pKi
CN(C)c1ccc(/C=C/C=C2\CCc3cc(OCCCN4CCCCC4)ccc3C2=O)cc1	ligand displacement	cell membranes	6.06
O=C1NC(c2ccccc2)(c2ccccc2)C(=O)N1CCCN1CCCCC1	ligand displacement	cell membranes	5.20
CCCCCCCNCCCc1ccc([N+](=O)[O-])cc1	ligand displacement	–	5.04
CN(C)c1ccc(/C=C2\CCc3ccc(OCCCN4CCCCC4)cc3C2=O)cc1	ligand displacement	cell membranes	5.67
CN1CCC(=C(c2ccccc2)c2ccccc2)CC1	cell-free assay	–	8.50
CCCNc1nc2ccccc2n1Cc1ccc(Cl)cc1	cell-free assay	–	8.21
CN1CCC(C2c3ccccc3CCc3ccccc32)CC1	cell-free assay	–	9.20
Cc1nc2cc(OCCCCN3CCN(c4cccc(Cl)c4Cl)CC3)ccc2s1	ligand displacement	–	7.24
CN1CCC(=C2c3ccccc3CCc3ccccc32)CC1	cell-free assay	–	9.60
CN(C)c1ccc(/C=C/C=C2\CCc3cc(OCc4ccc(OCCCN5CCCCC5)cc4)ccc3C2=O)cc1	ligand displacement	cell membranes	5.86
CCc1nc2cc(OCCCCN3CCC(c4cccc(Cl)c4Cl)CC3)ccc2s1	ligand displacement	–	6.16
CN1CCN(C2c3ccccc3CCc3ccccc32)CC1	cell-free assay	–	8.70
O=C1CCCc2cc(OCc3ccc(OCCCN4CCCCC4)cc3)ccc21	ligand displacement	cell membranes	5.71
Clc1ccc(CCCOCCCN2CCCCC2)cc1	ligand displacement	cell membranes	< 5.00
